pIC50: −log10 of the molar value.
Tests used:
[1] = target: T1, Protein kinase C theta type (Homo sapiens, UniProt Q04759); test: Inhibition of PKCtheta by FP assay
Summary of the method: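 Recombinant PKC-θ, […], in 20 mM Hepes pH 7.6 with 0.1 mM CaCl2, 10 mM MgCl2, 0.01% Chaps, TCEP, Na orthovanadate and protease inhibitor cocktail. Enzyme pre-incubated with compound dilutions for 10 min at rt. Phosphopeptide read by competition FP using fluorescein-labelled phosphopeptide tracer and anti-phosphoserine antibody in quench buffer.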

T-cell = test: Inhibition of IL2 production in […]-stimulated human CD4+ T cells; type: functional, cell-based; details: in the assay text read “anti-CD3/anti-CD28” for “anti-CD3/anti-CD8”
Summary of the method: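 Human CD4+ T cells isolated from whole blood by positive selection. Cells activated through TCR and CD28 with anti-CD3 and anti-CD28 mAbs. 50,000 cells/well exposed to compound dilutions at 0.125% DMSO final, or DMSO alone, overnight at 37 °C. Supernatant IL-2 measured by ELISA after 1:10 dilution.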

Cytochrome P450 2C9 = Cytochrome P450 2C9 (Homo sapiens, UniProt P11712); test: Inhibition of CYP2C9; type: ADME
Cytochrome P450 2C9, sequence (P11712 whole entry): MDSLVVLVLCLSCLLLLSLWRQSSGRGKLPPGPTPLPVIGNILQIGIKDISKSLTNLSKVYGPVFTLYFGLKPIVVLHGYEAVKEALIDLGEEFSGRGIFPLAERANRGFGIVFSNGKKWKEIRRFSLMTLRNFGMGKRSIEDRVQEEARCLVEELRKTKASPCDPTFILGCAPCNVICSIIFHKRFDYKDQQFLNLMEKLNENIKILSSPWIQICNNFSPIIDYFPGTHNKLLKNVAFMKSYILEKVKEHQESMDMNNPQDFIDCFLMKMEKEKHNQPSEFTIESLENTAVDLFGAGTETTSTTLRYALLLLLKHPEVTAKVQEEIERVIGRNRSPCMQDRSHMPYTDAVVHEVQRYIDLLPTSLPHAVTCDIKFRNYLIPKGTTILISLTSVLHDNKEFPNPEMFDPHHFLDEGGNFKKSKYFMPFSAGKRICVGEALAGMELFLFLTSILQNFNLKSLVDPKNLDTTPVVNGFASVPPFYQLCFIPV

Cytochrome P450 2D6 = Cytochrome P450 2D6 (Homo sapiens, UniProt P10635); test: Inhibition of CYP2D6; type: ADME
Cytochrome P450 2D6, sequence (P10635 whole entry): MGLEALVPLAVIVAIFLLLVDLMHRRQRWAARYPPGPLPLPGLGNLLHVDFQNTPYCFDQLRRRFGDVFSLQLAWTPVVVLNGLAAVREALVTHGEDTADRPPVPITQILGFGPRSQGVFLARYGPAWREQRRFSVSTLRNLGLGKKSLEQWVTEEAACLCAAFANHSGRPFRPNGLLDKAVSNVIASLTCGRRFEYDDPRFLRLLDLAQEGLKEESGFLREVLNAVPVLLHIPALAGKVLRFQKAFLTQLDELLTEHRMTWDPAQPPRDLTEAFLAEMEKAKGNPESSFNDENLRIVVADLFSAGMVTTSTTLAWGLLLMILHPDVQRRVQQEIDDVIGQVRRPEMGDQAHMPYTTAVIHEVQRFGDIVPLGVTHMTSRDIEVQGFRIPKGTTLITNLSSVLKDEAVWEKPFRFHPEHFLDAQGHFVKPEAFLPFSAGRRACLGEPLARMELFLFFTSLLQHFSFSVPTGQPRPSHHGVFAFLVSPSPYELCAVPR

Cytochrome P450 3A4 [2] = target: T2, Cytochrome P450 3A4 (Homo sapiens, UniProt P08684); test: Inhibition of CYP3A4 in presence of BFC substrate; type: ADME
T2 sequence (P08684 whole entry): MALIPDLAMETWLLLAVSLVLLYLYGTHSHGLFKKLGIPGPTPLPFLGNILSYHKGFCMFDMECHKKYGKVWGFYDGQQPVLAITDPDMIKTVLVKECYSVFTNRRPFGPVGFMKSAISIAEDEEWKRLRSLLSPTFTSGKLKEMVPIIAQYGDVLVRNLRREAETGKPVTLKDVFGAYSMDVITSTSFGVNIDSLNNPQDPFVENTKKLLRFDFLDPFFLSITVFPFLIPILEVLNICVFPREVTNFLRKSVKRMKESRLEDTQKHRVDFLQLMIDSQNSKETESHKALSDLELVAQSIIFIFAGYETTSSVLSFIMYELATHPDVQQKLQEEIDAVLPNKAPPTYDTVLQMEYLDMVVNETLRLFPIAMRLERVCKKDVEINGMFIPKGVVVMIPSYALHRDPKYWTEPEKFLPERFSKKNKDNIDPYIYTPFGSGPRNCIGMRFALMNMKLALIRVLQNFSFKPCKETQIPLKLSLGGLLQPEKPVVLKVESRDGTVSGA

[3] = Stability in human liver microsomes; type: ADME, Microsome
[4] = Permeability across Caco-2 cells from apical to basolateral side; type: ADME, cell-based; details: human, read-out: permeability
[5] = Permeability across Caco-2 cells from basolateral to apical side; type: ADME, cell-based; details: human, read-out: permeability
Cytochrome P450 3A4 [6] = target: T2, Cytochrome P450 3A4; test: Inhibition of CYP3A4 in presence of BQ substrate; type: ADME
[7] = target: T1, Protein kinase C theta type; test: Inhibition of PKCtheta in presence of 50 uM ATP
[8] = target: T1, Protein kinase C theta type; test: Inhibition of PKCtheta in presence of 100 uM ATP

T1 sequence (Q04759 whole entry): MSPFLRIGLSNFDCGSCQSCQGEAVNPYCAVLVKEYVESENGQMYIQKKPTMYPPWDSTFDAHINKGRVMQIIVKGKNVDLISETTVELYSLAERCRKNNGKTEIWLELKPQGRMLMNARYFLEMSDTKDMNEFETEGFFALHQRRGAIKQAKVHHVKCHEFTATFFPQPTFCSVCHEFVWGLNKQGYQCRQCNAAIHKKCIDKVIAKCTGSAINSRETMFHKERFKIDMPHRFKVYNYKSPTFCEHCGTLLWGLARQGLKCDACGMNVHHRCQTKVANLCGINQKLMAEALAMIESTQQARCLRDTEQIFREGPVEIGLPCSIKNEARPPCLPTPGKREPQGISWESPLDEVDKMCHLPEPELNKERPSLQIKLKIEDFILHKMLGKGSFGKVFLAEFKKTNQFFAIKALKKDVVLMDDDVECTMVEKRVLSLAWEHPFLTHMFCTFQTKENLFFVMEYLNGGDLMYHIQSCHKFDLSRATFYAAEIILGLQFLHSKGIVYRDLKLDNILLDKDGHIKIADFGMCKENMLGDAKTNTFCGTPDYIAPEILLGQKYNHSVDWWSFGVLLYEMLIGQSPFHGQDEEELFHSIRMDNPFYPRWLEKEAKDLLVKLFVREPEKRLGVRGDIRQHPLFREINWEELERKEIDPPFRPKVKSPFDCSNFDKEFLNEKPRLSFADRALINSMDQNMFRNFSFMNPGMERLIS

Structure (SMILES) | pIC50 [1] | also measured
NCC1CCC(CNc2nc(NCc3cccc(F)c3)ncc2[N+](=O)[O-])CC1 (stereo unspecified) | 7.08 | –
NCC1CCC(CNc2nc(NCc3cccc(F)c3F)ncc2[N+](=O)[O-])CC1 (stereo unspecified) | 7.66 | –
Cc1cccc(CNc2ncc([N+](=O)[O-])c(NCC3CCC(CN)CC3)n2)c1C (stereo unspecified) | 7.89 | –
Cc1ccc(C)c(CNc2ncc([N+](=O)[O-])c(NCC3CCC(CN)CC3)n2)c1 (stereo unspecified) | 6.04 | –
NCC1CCC(CNc2nc(NCc3ccc(F)cc3)ncc2[N+](=O)[O-])CC1 (stereo unspecified) | 6.68 | –
COc1ccc(CNc2ncc([N+](=O)[O-])c(NCC3CCC(CN)CC3)n2)cc1 (stereo unspecified) | 4.92 | –
NCC1CCC(CNc2nc(NCc3ccccc3C(F)F)ncc2[N+](=O)[O-])CC1 (stereo unspecified) | 7.82 | –
NCC1CCC(CNc2nc(NCc3ccc(F)cc3F)ncc2[N+](=O)[O-])CC1 (stereo unspecified) | 7.00 | –
NCC1CCC(CNc2nc(NC(=O)c3ccccc3Br)ncc2[N+](=O)[O-])CC1 (stereo unspecified) | 5.66 | –
NC[C@H]1CC[C@@H](CNc2nc(NCc3ccccc3Cl)ncc2[N+](=O)[O-])CC1 | 7.74 | –
CN(C)CC1CCC(CNc2nc(NCc3ccccc3Cl)ncc2[N+](=O)[O-])CC1 (stereo unspecified) | 7.27 | pIC50 (T-cell): 6.72; pIC50 (Cytochrome P450 2C9): 5.08; pIC50 (Cytochrome P450 2D6): 5.77; pIC50 (Cytochrome P450 3A4 [2]): 5.77; half-life [3]: 40 min; Papp A→B [4]: 10.6 ×10⁻⁶ cm/s; Papp B→A [5]: 10.2 ×10⁻⁶ cm/s; pIC50 (Cytochrome P450 3A4 [6]): 4.89
O=[N+]([O-])c1cnc(NCc2ccccc2Cl)nc1NCC1CCNCC1 | 7.05 | pIC50 (T-cell): 6.14; pIC50 (Cytochrome P450 2C9): 4.75; pIC50 (Cytochrome P450 2D6): < 4.52; pIC50 (Cytochrome P450 3A4 [2]): 4.55; half-life [3]: 66 min; Papp A→B [4]: 8.1 ×10⁻⁶ cm/s; Papp B→A [5]: 10.6 ×10⁻⁶ cm/s; pIC50 (Cytochrome P450 3A4 [6]): < 4.52
NCC1CCC(CNc2nc(NCc3ccccc3SC(F)(F)F)ncc2[N+](=O)[O-])CC1 (stereo unspecified) | 8.22 | –
NCC1CCC(CNc2nc(NCc3ccccc3Br)ncc2[N+](=O)[O-])CC1 (stereo unspecified) | 8.30 | –
NCC1CCC(CNc2nc(NCc3ccccc3-c3ccccc3)ncc2[N+](=O)[O-])CC1 (stereo unspecified) | 7.41 | –
NCC1CCC(CNc2nc(NCc3c(F)cccc3F)ncc2[N+](=O)[O-])CC1 (stereo unspecified) | 7.38 | –
NCC1CCC(CNc2nc(NCc3cccc(Cl)c3Cl)ncc2[N+](=O)[O-])CC1 (stereo unspecified) | 8.10 | –
NCC1CCC(CNc2nc(NCc3ccc(Cl)cc3Cl)ncc2[N+](=O)[O-])CC1 (stereo unspecified) | 7.57 | –
CC(C)(Nc1ncc([N+](=O)[O-])c(NCC2CCC(CN)CC2)n1)c1ccccc1 (stereo unspecified) | 5.60 | –
C[C@H](Nc1ncc([N+](=O)[O-])c(NCC2CCC(CN)CC2)n1)c1ccccc1 (stereo partly specified) | 5.43 | –
NCC1CCCC(CNc2nc(NCc3ccccc3Cl)ncc2[N+](=O)[O-])C1 (stereo unspecified) | 8.52 | –

Structure (SMILES) | pIC50 [1] | also measured
NCCCCCNc1nc(NCc2ccccc2Cl)ncc1[N+](=O)[O-] | 6.35 | –
NCCCCCCCNc1nc(NCc2ccccc2Cl)ncc1[N+](=O)[O-] | 6.96 | –
NCC1CCC(CNc2nc(NCc3cc(Cl)ccc3Cl)ncc2[N+](=O)[O-])CC1 (stereo unspecified) | 8.15 | –
Cc1c(Cl)cccc1CNc1ncc([N+](=O)[O-])c(NCC2CCC(CN)CC2)n1 (stereo unspecified) | 7.34 | –
NCC1CCC(CNc2nc(N[C@H]3CCc4ccccc43)ncc2[N+](=O)[O-])CC1 (stereo partly specified) | 5.36 | –
NCC1CCC(CNc2nc(N[C@@H]3CCc4ccccc43)ncc2[N+](=O)[O-])CC1 (stereo partly specified) | 6.34 | –
NCC1CCC(CNc2nc(NCc3ccccc3Cl)ncc2[N+](=O)[O-])CC1 (stereo unspecified) | 7.34 | pIC50 [7]: 6.54; pIC50 [8]: 6.20; pIC50 (T-cell): 7.08; pIC50 (Cytochrome P450 2C9): 6.00; pIC50 (Cytochrome P450 2D6): 5.37; pIC50 (Cytochrome P450 3A4 [2]): 6.15; half-life [3]: 48 min; Papp A→B [4]: 4 ×10⁻⁶ cm/s; Papp B→A [5]: 6.9 ×10⁻⁶ cm/s; pIC50 (Cytochrome P450 3A4 [6]): 5.85
NCC1CCC(CNc2nc(NCc3ccc(Cl)cc3)ncc2[N+](=O)[O-])CC1 (stereo unspecified) | 6.77 | –
Cc1ccccc1CCNc1ncc([N+](=O)[O-])c(NCC2CCC(CN)CC2)n1 (stereo unspecified) | 6.74 | –
NCC1CCC(CNc2nc(NCCc3ccccc3F)ncc2[N+](=O)[O-])CC1 (stereo unspecified) | 6.89 | –
NCC1CCC(CNc2nc(Nc3cc(Cl)cc(Cl)c3)ncc2C(F)(F)F)CC1 (stereo unspecified) | 5.38 | –
NCC1CCC(CNc2nc(Nc3cccc(Cl)c3)ncc2C(F)(F)F)CC1 (stereo unspecified) | 6.19 | –
NCC1CCC(CNc2nc(NCCc3ccc(F)cc3)ncc2[N+](=O)[O-])CC1 (stereo unspecified) | 7.11 | –
NCC1CCC(CNc2nc(NCc3ccccc3)ncc2[N+](=O)[O-])CC1 (stereo unspecified) | 6.30 | –
NCC1CCC(CNc2nc(NC3Cc4ccccc4C3)ncc2[N+](=O)[O-])CC1 (stereo unspecified) | 7.51 | –
NCC1CCC(CNc2nc(NCCc3ccccc3)ncc2[N+](=O)[O-])CC1 (stereo unspecified) | 7.03 | –
NCC1CCC(CNc2nc(NCc3ccccc3C(F)(F)F)ncc2[N+](=O)[O-])CC1 (stereo unspecified) | 7.92 | –
NCC1CCC(CNc2nc(NCc3ccccc3OC(F)(F)F)ncc2[N+](=O)[O-])CC1 (stereo unspecified) | 7.74 | –
NCC1CCC(CNc2nc(NCCCCc3ccccc3)ncc2[N+](=O)[O-])CC1 (stereo unspecified) | 7.05 | –
NCC1CCC(CNc2nc(NCCc3cccc(F)c3)ncc2[N+](=O)[O-])CC1 (stereo unspecified) | 7.27 | –
NCc1ccc(CNc2nc(NCc3ccccc3Cl)ncc2[N+](=O)[O-])cc1 | 6.80 | –

Structure (SMILES) | pIC50 [1] | also measured
NCc1cccc(CNc2nc(NCc3ccccc3Cl)ncc2[N+](=O)[O-])c1 | 6.70 | –
NCCCNc1nc(NCc2ccccc2Cl)ncc1[N+](=O)[O-] | < 5.00 | –
C[C@@H](Nc1ncc([N+](=O)[O-])c(NCC2CCC(CN)CC2)n1)c1ccccc1 (stereo partly specified) | 5.24 | –
CSc1ccccc1CNc1ncc([N+](=O)[O-])c(NCC2CCC(CN)CC2)n1 (stereo unspecified) | 8.30 | pIC50 (T-cell): 6.85; pIC50 (Cytochrome P450 2C9): 5.85; pIC50 (Cytochrome P450 2D6): 5.33; pIC50 (Cytochrome P450 3A4 [2]): 5.16; half-life [3]: 65 min; Papp A→B [4]: 1.6 ×10⁻⁶ cm/s; Papp B→A [5]: 1.9 ×10⁻⁶ cm/s; pIC50 (Cytochrome P450 3A4 [6]): < 4.52
NCC1CCC(CNc2nc(Nc3cc(Cl)cc(Cl)c3)ncc2[N+](=O)[O-])CC1 (stereo unspecified) | 6.17 | –
NCC1CCC(CNc2nc(NCc3cc(Cl)cc(Cl)c3)ncc2[N+](=O)[O-])CC1 (stereo unspecified) | 6.40 | –
COc1cc(CNc2ncc([N+](=O)[O-])c(NCC3CCC(CN)CC3)n2)cc(OC)c1 (stereo unspecified) | 5.82 | –
COc1cccc(CNc2ncc([N+](=O)[O-])c(NCC3CCC(CN)CC3)n2)c1 (stereo unspecified) | 6.68 | –
NCC1CCC(CNc2nc(NCc3ccccc3F)ncc2[N+](=O)[O-])CC1 (stereo unspecified) | 7.32 | –
COc1ccccc1CNc1ncc([N+](=O)[O-])c(NCC2CCC(CN)CC2)n1 (stereo unspecified) | 7.77 | –
NC[C@H]1CC[C@H](CNc2nc(NCc3ccccc3Cl)ncc2[N+](=O)[O-])CC1 | 7.54 | –
NCC1CCC(CNc2nc(NCc3cc(F)ccc3F)ncc2[N+](=O)[O-])CC1 (stereo unspecified) | 7.46 | –
NCC1CCC(CNc2nc(Nc3cccc(Cl)c3)ncc2[N+](=O)[O-])CC1 (stereo unspecified) | 7.22 | –
NCC1CCC(CNc2nc(NCc3ccccc3[N+](=O)[O-])ncc2[N+](=O)[O-])CC1 (stereo unspecified) | 7.96 | –
NCC1CCC(CNc2nc(NCCCc3ccccc3)ncc2[N+](=O)[O-])CC1 (stereo unspecified) | 6.57 | –
O=[N+]([O-])c1cnc(NCc2ccccc2Cl)nc1NCC1CCCCC1 | < 5.00 | –
CC(=O)NCC1CCC(CNc2nc(NCc3ccccc3Cl)ncc2[N+](=O)[O-])CC1 (stereo unspecified) | < 5.00 | –
Cc1ccccc1CNc1ncc([N+](=O)[O-])c(NCC2CCC(CN)CC2)n1 (stereo unspecified) | 7.47 | –
NCC1CCC(CNc2nc(NCc3cccc(Cl)c3)ncc2[N+](=O)[O-])CC1 (stereo unspecified) | 7.07 | –
Cc1cccc(CNc2ncc([N+](=O)[O-])c(NCC3CCC(CN)CC3)n2)c1 (stereo unspecified) | 7.41 | –

From ChEMBL document CHEMBL1138386, “Discovery of potent and selective PKC-theta inhibitors” (Bioorg Med Chem Lett, 2007)
